Reference: ChEMBL document CHEMBL5058577, “EUbOPEN Chemogenomics Library 2 (Multiplex)” (2022)

Test system: Fibroblast
Test: Multiplex assay against human fibroblast
Assay type: toxicity, cell-based
Procedure, shortened: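 With compound added, live cells were imaged on a CQ1 microscope at 37°C and 5% CO2; staining with Hoechst33342, BioTracker Green Microtubule Cytoskeleton Dye, MitoTracker Red and Annexin V Alexa Fluor 680 had been done at seeding. The CellPathfinder machine-learning gating scheme split cells into Hoechst high-intensity objects or normal cells, normal cells into healthy, pyknosed or fragmented nuclei, and pyknosed cells into mitotic or apoptotic. The tubulin, mitochondrial-mass and membrane-permeability phenotypes are per cents of healthy-nucleus cells.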

[1] = 12 h, 1 µM, compound concentration 1 uM, replicate 1
[2] = 12 h, 1 µM, compound concentration 1 uM, replicate 2
[3] = 12 h, 10 µM, compound concentration 10 uM, replicate 1
[4] = 12 h, 10 µM, compound concentration 10 uM, replicate 2
[5] = 24 h, 1 µM, compound concentration 1 uM, replicate 1
[6] = 24 h, 1 µM, compound concentration 1 uM, replicate 2
[7] = 24 h, 10 µM, compound concentration 10 uM, replicate 1
[8] = 24 h, 10 µM, compound concentration 10 uM, replicate 2
[9] = 48 h, 1 µM, compound concentration 1 uM, replicate 1
[10] = 48 h, 1 µM, compound concentration 1 uM, replicate 2
[11] = 48 h, 10 µM, compound concentration 10 uM, replicate 1
[12] = 48 h, 10 µM, compound concentration 10 uM, replicate 2

Structure (SMILES): CC(=O)NCCc1c(Cc2ccccc2)[nH]c2ccccc12 [LUZINDOLE]
- Population Apoptotic (%) [1]: 41%
- Population Fragmented Nuclei (%) [1]: 15%
- Population Healthy Nuclei (%) [1]: 65%
- Population Hoechst High Intensity Objects (%) [1]: 1%
- Population Membrane Permeable-Phenotype (%) [1]: 2%
- Population Mitochondria Different-Phenotype (%) [1]: 7%
- Population Mitotic Cells (%) [1]: 58%
- Population Normal (%) [1]: 98%
- Population Pyknosed Nuclei (%) [1]: 18%
- Population Tubulin-Different-Phenotype (%) [1]: 30%
- Total Cell Count [1]: 129
- Population Apoptotic (%) [2]: 40%
- Population Fragmented Nuclei (%) [2]: 25%
- Population Healthy Nuclei (%) [2]: 39%
- Population Hoechst High Intensity Objects (%) [2]: 4%
- Population Membrane Permeable-Phenotype (%) [2]: 9%
- Population Mitochondria Different-Phenotype (%) [2]: 11%
- Population Mitotic Cells (%) [2]: 59%
- Population Normal (%) [2]: 95%
- Population Pyknosed Nuclei (%) [2]: 34%
- Population Tubulin-Different-Phenotype (%) [2]: 50%
- Total Cell Count [2]: 134
- Population Apoptotic (%) [3]: 19%
- Population Fragmented Nuclei (%) [3]: 15%
- Population Healthy Nuclei (%) [3]: 69%
- Population Hoechst High Intensity Objects (%) [3]: 2%
- Population Membrane Permeable-Phenotype (%) [3]: 2%
- Population Mitochondria Different-Phenotype (%) [3]: 7%
- Population Mitotic Cells (%) [3]: 80%
- Population Normal (%) [3]: 97%
- Population Pyknosed Nuclei (%) [3]: 15%
- Population Tubulin-Different-Phenotype (%) [3]: 42%
- Total Cell Count [3]: 140
- Population Apoptotic (%) [4]: 21%
- Population Fragmented Nuclei (%) [4]: 26%
- Population Healthy Nuclei (%) [4]: 59%
- Population Membrane Permeable-Phenotype (%) [4]: 13%
- Population Mitochondria Different-Phenotype (%) [4]: 4%
- Population Mitotic Cells (%) [4]: 78%
- Population Pyknosed Nuclei (%) [4]: 13%
- Population Tubulin-Different-Phenotype (%) [4]: 32%
- Total Cell Count [4]: 105
- Population Apoptotic (%) [5]: 54%
- Population Fragmented Nuclei (%) [5]: 21%
- Population Healthy Nuclei (%) [5]: 61%
- Population Hoechst High Intensity Objects (%) [5]: 0%
- Population Membrane Permeable-Phenotype (%) [5]: 0%
- Population Mitochondria Different-Phenotype (%) [5]: 3%
- Population Mitotic Cells (%) [5]: 45%
- Population Normal (%) [5]: 99%
- Population Pyknosed Nuclei (%) [5]: 16%
- Population Tubulin-Different-Phenotype (%) [5]: 13%
- Total Cell Count [5]: 134
- Population Apoptotic (%) [6]: 45%
- Population Fragmented Nuclei (%) [6]: 25%
- Population Healthy Nuclei (%) [6]: 47%
- Population Hoechst High Intensity Objects (%) [6]: 5%
- Population Membrane Permeable-Phenotype (%) [6]: 8%
- Population Mitochondria Different-Phenotype (%) [6]: 8%
- Population Mitotic Cells (%) [6]: 54%
- Population Normal (%) [6]: 94%
- Population Pyknosed Nuclei (%) [6]: 26%
- Population Tubulin-Different-Phenotype (%) [6]: 50%
- Total Cell Count [6]: 137
- Population Apoptotic (%) [7]: 47%
- Population Fragmented Nuclei (%) [7]: 15%
- Population Healthy Nuclei (%) [7]: 67%
- Population Hoechst High Intensity Objects (%) [7]: 2%
- Population Membrane Permeable-Phenotype (%) [7]: 1%
- Population Mitochondria Different-Phenotype (%) [7]: 5%
- Population Mitotic Cells (%) [7]: 52%
- Population Normal (%) [7]: 97%
- Population Pyknosed Nuclei (%) [7]: 17%
- Population Tubulin-Different-Phenotype (%) [7]: 29%
- Total Cell Count [7]: 138
- Population Apoptotic (%) [8]: 23%
- Population Fragmented Nuclei (%) [8]: 27%
- Population Healthy Nuclei (%) [8]: 59%
- Population Hoechst High Intensity Objects (%) [8]: 3%
- Population Membrane Permeable-Phenotype (%) [8]: 5%
- Population Mitochondria Different-Phenotype (%) [8]: 3%
- Population Mitotic Cells (%) [8]: 76%
- Population Normal (%) [8]: 96%
- Population Pyknosed Nuclei (%) [8]: 12%
- Population Tubulin-Different-Phenotype (%) [8]: 33%
- Total Cell Count [8]: 105
- Population Apoptotic (%) [9]: 75%
- Population Fragmented Nuclei (%) [9]: 15%
- Population Healthy Nuclei (%) [9]: 72%
- Population Hoechst High Intensity Objects (%) [9]: 5%
- Population Membrane Permeable-Phenotype (%) [9]: 2%
- Population Mitochondria Different-Phenotype (%) [9]: 3%
- Population Mitotic Cells (%) [9]: 25%
- Population Normal (%) [9]: 94%
- Population Pyknosed Nuclei (%) [9]: 12%
- Population Tubulin-Different-Phenotype (%) [9]: 24%
- Total Cell Count [9]: 134
- Population Apoptotic (%) [10]: 39%
- Population Fragmented Nuclei (%) [10]: 27%
- Population Healthy Nuclei (%) [10]: 55%
- Population Hoechst High Intensity Objects (%) [10]: 8%
- Population Membrane Permeable-Phenotype (%) [10]: 9%
- Population Mitochondria Different-Phenotype (%) [10]: 5%
- Population Mitotic Cells (%) [10]: 60%
- Population Normal (%) [10]: 91%
- Population Pyknosed Nuclei (%) [10]: 16%
- Population Tubulin-Different-Phenotype (%) [10]: 46%
- Total Cell Count [10]: 149
- Population Apoptotic (%) [11]: 80%
- Population Fragmented Nuclei (%) [11]: 19%
- Population Healthy Nuclei (%) [11]: 70%
- Population Hoechst High Intensity Objects (%) [11]: 3%
- Population Membrane Permeable-Phenotype (%) [11]: 0%
- Population Mitochondria Different-Phenotype (%) [11]: 3%
- Population Mitotic Cells (%) [11]: 20%
- Population Normal (%) [11]: 96%
- Population Pyknosed Nuclei (%) [11]: 10%
- Population Tubulin-Different-Phenotype (%) [11]: 34%
- Total Cell Count [11]: 147
- Population Apoptotic (%) [12]: 54%
- Population Fragmented Nuclei (%) [12]: 34%
- Population Healthy Nuclei (%) [12]: 54%
- Population Hoechst High Intensity Objects (%) [12]: 4%
- Population Membrane Permeable-Phenotype (%) [12]: 3%
- Population Mitotic Cells (%) [12]: 45%
- Population Normal (%) [12]: 95%
- Population Tubulin-Different-Phenotype (%) [12]: 50%
- Total Cell Count [12]: 111

Structure (SMILES): N[C@@]1(C(=O)O)CO[C@H]2[C@H](C(=O)O)[C@H]21 [LY-379268]
- Population Apoptotic (%) [1]: 22%
- Population Fragmented Nuclei (%) [1]: 17%
- Population Healthy Nuclei (%) [1]: 70%
- Population Hoechst High Intensity Objects (%) [1]: 1%
- Population Membrane Permeable-Phenotype (%) [1]: 0%
- Population Mitochondria Different-Phenotype (%) [1]: 2%
- Population Mitotic Cells (%) [1]: 77%
- Population Normal (%) [1]: 98%
- Population Pyknosed Nuclei (%) [1]: 11%
- Population Tubulin-Different-Phenotype (%) [1]: 25%
- Total Cell Count [1]: 156
- Population Apoptotic (%) [2]: 44%
- Population Fragmented Nuclei (%) [2]: 33%
- Population Healthy Nuclei (%) [2]: 43%
- Population Hoechst High Intensity Objects (%) [2]: 10%
- Population Membrane Permeable-Phenotype (%) [2]: 5%
- Population Mitochondria Different-Phenotype (%) [2]: 1%
- Population Mitotic Cells (%) [2]: 55%
- Population Normal (%) [2]: 89%
- Population Pyknosed Nuclei (%) [2]: 22%
- Population Tubulin-Different-Phenotype (%) [2]: 45%
- Total Cell Count [2]: 145
- Population Apoptotic (%) [3]: 29%
- Population Fragmented Nuclei (%) [3]: 15%
- Population Healthy Nuclei (%) [3]: 69%
- Population Hoechst High Intensity Objects (%) [3]: 3%
- Population Membrane Permeable-Phenotype (%) [3]: 0%
- Population Mitochondria Different-Phenotype (%) [3]: 3%
- Population Mitotic Cells (%) [3]: 70%
- Population Normal (%) [3]: 96%
- Population Pyknosed Nuclei (%) [3]: 14%
- Population Tubulin-Different-Phenotype (%) [3]: 19%
- Total Cell Count [3]: 187
- Population Apoptotic (%) [4]: 21%
- Population Healthy Nuclei (%) [4]: 51%
- Population Membrane Permeable-Phenotype (%) [4]: 4%
- Population Mitochondria Different-Phenotype (%) [4]: 1%
- Population Mitotic Cells (%) [4]: 78%
- Population Pyknosed Nuclei (%) [4]: 33%
- Population Tubulin-Different-Phenotype (%) [4]: 47%
- Total Cell Count [4]: 128
- Population Apoptotic (%) [5]: 36%
- Population Fragmented Nuclei (%) [5]: 16%
- Population Healthy Nuclei (%) [5]: 70%
- Population Hoechst High Intensity Objects (%) [5]: 0%
- Population Membrane Permeable-Phenotype (%) [5]: 0%
- Population Mitochondria Different-Phenotype (%) [5]: 5%
- Population Mitotic Cells (%) [5]: 63%
- Population Normal (%) [5]: 99%
- Population Pyknosed Nuclei (%) [5]: 12%
- Population Tubulin-Different-Phenotype (%) [5]: 23%
- Total Cell Count [5]: 152
- Population Apoptotic (%) [6]: 47%
- Population Fragmented Nuclei (%) [6]: 40%
- Population Healthy Nuclei (%) [6]: 41%
- Population Hoechst High Intensity Objects (%) [6]: 10%
- Population Membrane Permeable-Phenotype (%) [6]: 4%
- Population Mitochondria Different-Phenotype (%) [6]: 10%
- Population Mitotic Cells (%) [6]: 52%
- Population Normal (%) [6]: 89%
- Population Pyknosed Nuclei (%) [6]: 18%
- Population Tubulin-Different-Phenotype (%) [6]: 60%
- Total Cell Count [6]: 125
- Population Apoptotic (%) [7]: 66%
- Population Fragmented Nuclei (%) [7]: 14%
- Population Healthy Nuclei (%) [7]: 75%
- Population Hoechst High Intensity Objects (%) [7]: 5%
- Population Membrane Permeable-Phenotype (%) [7]: 0%
- Population Mitochondria Different-Phenotype (%) [7]: 3%
- Population Mitotic Cells (%) [7]: 33%
- Population Normal (%) [7]: 94%
- Population Pyknosed Nuclei (%) [7]: 10%
- Population Tubulin-Different-Phenotype (%) [7]: 19%
- Total Cell Count [7]: 189
- Population Apoptotic (%) [8]: 22%
- Population Fragmented Nuclei (%) [8]: 17%
- Population Healthy Nuclei (%) [8]: 53%
- Population Hoechst High Intensity Objects (%) [8]: 6%
- Population Membrane Permeable-Phenotype (%) [8]: 2%
- Population Mitochondria Different-Phenotype (%) [8]: 0%
- Population Mitotic Cells (%) [8]: 77%
- Population Normal (%) [8]: 93%
- Population Pyknosed Nuclei (%) [8]: 28%
- Population Tubulin-Different-Phenotype (%) [8]: 44%
- Total Cell Count [8]: 133
- Population Apoptotic (%) [9]: 76%
- Population Fragmented Nuclei (%) [9]: 22%
- Population Healthy Nuclei (%) [9]: 68%
- Population Hoechst High Intensity Objects (%) [9]: 3%
- Population Membrane Permeable-Phenotype (%) [9]: 0%
- Population Mitochondria Different-Phenotype (%) [9]: 5%
- Population Mitotic Cells (%) [9]: 23%
- Population Normal (%) [9]: 96%
- Population Pyknosed Nuclei (%) [9]: 8%
- Population Tubulin-Different-Phenotype (%) [9]: 26%
- Total Cell Count [9]: 156
- Population Apoptotic (%) [10]: 50%
- Population Fragmented Nuclei (%) [10]: 33%
- Population Healthy Nuclei (%) [10]: 55%
- Population Hoechst High Intensity Objects (%) [10]: 11%
- Population Membrane Permeable-Phenotype (%) [10]: 4%
- Population Mitochondria Different-Phenotype (%) [10]: 7%
- Population Mitotic Cells (%) [10]: 50%
- Population Normal (%) [10]: 88%
- Population Pyknosed Nuclei (%) [10]: 11%
- Population Tubulin-Different-Phenotype (%) [10]: 59%
- Total Cell Count [10]: 136
- Population Apoptotic (%) [11]: 62%
- Population Fragmented Nuclei (%) [11]: 14%
- Population Healthy Nuclei (%) [11]: 72%
- Population Hoechst High Intensity Objects (%) [11]: 1%
- Population Membrane Permeable-Phenotype (%) [11]: 0%
- Population Mitochondria Different-Phenotype (%) [11]: 0%
- Population Mitotic Cells (%) [11]: 37%
- Population Normal (%) [11]: 98%
- Population Pyknosed Nuclei (%) [11]: 13%
- Population Tubulin-Different-Phenotype (%) [11]: 19%
- Total Cell Count [11]: 179
- Population Apoptotic (%) [12]: 42%
- Population Fragmented Nuclei (%) [12]: 27%
- Population Healthy Nuclei (%) [12]: 56%
- Population Hoechst High Intensity Objects (%) [12]: 7%
- Population Membrane Permeable-Phenotype (%) [12]: 10%
- Population Mitochondria Different-Phenotype (%) [12]: 5%
- Population Mitotic Cells (%) [12]: 57%
- Population Normal (%) [12]: 92%
- Population Pyknosed Nuclei (%) [12]: 16%
- Population Tubulin-Different-Phenotype (%) [12]: 47%
- Total Cell Count [12]: 140
